Data: ChEMBL document CHEMBL1135500, “Highly antibacterial active aminoacyl penicillin conjugates with acylated bis-catecholate siderophores based on secondary diamino acids and related compounds” (2002)
Converted amounts (≈) assume the structure as drawn.

Assays:
Assay type in all cases: functional
Escherichia coli [1] = experiment: Siderophore activity determined using growth promoting assay in ATCC 25922 strain of Escherichia coli under iron limited conditions
In short: (§1)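 Growth promotion under iron limitation. Overnight Nutrient Agar cultures suspended in medium VA to 1 McFarland, then 1.5 mL mixed into 99 mL Al2O3-treated Hall-Ratledge agar (pH 6.8) with trace elements and EDDHA. 5 µL of 2 mM compound applied on 6 mm paper disks. Growth zone around disks measured after 18-20 h at 37 °C.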

Pseudomonas aeruginosa [2] = experiment: Siderophore activity determined using growth promoting assay in ATCC 27853 strain of Pseudomonas aeruginosa under iron limited conditions; in short: as §1
Pseudomonas aeruginosa [3] = experiment: Siderophore activity determined using growth promoting assay in ATCC 9027 strain of Pseudomonas aeruginosa under iron limited conditions; in short: as §1
Pseudomonas aeruginosa [4] = experiment: Siderophore activity determined using growth promoting assay in K799/WT strain of Pseudomonas aeruginosa under iron limited conditions; in short: as §1
Pseudomonas aeruginosa [5] = experiment: (§2) Siderophore activity determined using growth promoting assay in NCTC-10662 strain of Pseudomonas aeruginosa under iron limited conditions; set-up: unit not given beside the values; in short: as §1
Pseudomonas aeruginosa [6] = experiment: Siderophore activity determined using growth promoting assay in SG137 strain of Pseudomonas aeruginosa under iron limited conditions; in short: as §1
Pseudomonas aeruginosa [7] = experiment: as §2; in short: as §1
Escherichia coli [8] = experiment: Influence of siderophore receptor on antibacterial activity in Escherichia coli (1875) using agar diffusion assay
In short: (§3)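 Agar diffusion in Nutrient Agar with E. coli K-12 mutants altered in catecholate siderophore receptors Cir, Fiu and FepA. 50 µL of a 0.2 mM compound solution filled into 9 mm agar wells, with clavulanic acid 10 µg/mL added to block the penicillinase selection marker. Inhibition zone diameters (mm) read after overnight incubation at 37 °C.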

Escherichia coli [9] = experiment: Influence of siderophore receptor on antibacterial activity in Escherichia coli (H873) using agar diffusion assay; in short: as §3
Escherichia coli [10] = experiment: Influence of siderophore receptor on antibacterial activity in Escherichia coli (H1443) using agar diffusion assay; in short: as §3
Escherichia coli [11] = experiment: Influence of siderophore receptor on antibacterial activity in Escherichia coli (H1876) using agar diffusion assay; in short: as §3
Escherichia coli [12] = experiment: Influence of siderophore receptor on antibacterial activity in Escherichia coli (H1877) using agar diffusion assay; in short: as §3
Escherichia coli [13] = experiment: In vitro antibacterial activity against ATCC 25922 strain of Escherichia coli
In short: (§4)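 MIC by microbroth dilution in Mueller-Hinton broth following NCCLS guidelines.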

Klebsiella pneumoniae = experiment: In vitro antibacterial activity against ATCC 100331 strain of Klebsiella pneumoniae; in short: as §4
Pseudomonas aeruginosa [14] = experiment: In vitro antibacterial activity against SG 137 strain of Pseudomonas aeruginosa; in short: as §4
Serratia marcescens = experiment: In vitro antibacterial activity against SG 621 strain of Serratia marcescens; in short: as §4
Staphylococcus aureus = experiment: In vitro antibacterial activity against SG 511 strain of Staphylococcus aureus; in short: as §4
[15] = test system: Stenotrophomonas maltophilia; experiment: In vitro antibacterial activity against GN 12873 strain of Stenotrophomonas maltophilia; in short: as §4
Pseudomonas aeruginosa [16] = experiment: In vitro antibacterial activity against ATCC 27853 strain of Pseudomonas aeruginosa; in short: as §4

| SMILES | Activity (Escherichia coli [1]) | Activity (Pseudomonas aeruginosa [2]) | Activity (Pseudomonas aeruginosa [3]) | Activity (Pseudomonas aeruginosa [4]) | Activity (Pseudomonas aeruginosa [5]) | Activity (Pseudomonas aeruginosa [6]) | further results |
| --- | --- | --- | --- | --- | --- | --- | --- |
| COC(=O)Oc1cc(Cl)cc(C(=O)N(C)CCCN(CC(=O)O)C(=O)c2cc(Cl)cc(OC(=O)OC)c2OC(=O)OC)c1OC(=O)OC | 30 | 25 | 24 | 25 | 25 | 26 |  |
| CC(=O)Oc1ccc(C(=O)NCCCCN(CC(=O)O)C(=O)c2ccc(OC(C)=O)c(OC(C)=O)c2)cc1OC(C)=O | 21 | 25 | 19 | 20 | 14 | 10 |  |
| CC(=O)Oc1cccc(C(=O)NCCCCN(Cc2ccccc2C(=O)O)C(=O)c2cccc(OC(C)=O)c2OC(C)=O)c1OC(C)=O | 27 | 22 |  | 15 | 23 | 21 |  |
| COC(=O)Oc1cccc2c(=O)n(CCC(=O)Nc3cc(NC(=O)CCn4c(=O)oc5c(OC(=O)OC)cccc5c4=O)cc(C(=O)O)c3)c(=O)oc12 | 20 | 18 | 20 |  | 20 | 23 |  |
| CC(=O)Oc1cccc(C(=O)N(C)CCCN(CC(=O)O)C(=O)c2cccc(OC(C)=O)c2OC(C)=O)c1OC(C)=O | 20 | 19 | 18 | 22 | 23 | 15 |  |
| COC(=O)Oc1cccc(C(=O)N(CCCn2c(=O)oc3c(OC(=O)OC)cccc3c2=O)C(C)C(=O)O)c1OC(=O)OC (configuration not stated) | 22 | 15 |  | 22 | 25 | 19 |  |
| COC(=O)Oc1cccc(C(=O)N(CCCn2c(=O)oc3c(OC(=O)OC)cccc3c2=O)C(C)CCC(=O)O)c1OC(=O)OC (configuration not stated) | 15 | 13 |  | 14 | 20 | 15 |  |
| COC(=O)Oc1cc(Cl)c(Cl)c(C(=O)N(C)CCCN(CC(=O)O)C(=O)c2c(Cl)c(Cl)cc(OC(=O)OC)c2OC(=O)OC)c1OC(=O)OC | 30 | 25 | 25 | 25 | 30 | 30 |  |
| CC(=O)Oc1cccc(C(=O)NCCCCCN(CC(=O)O)C(=O)c2cccc(OC(C)=O)c2OC(C)=O)c1OC(C)=O | 27 | 30 | 20 | 25 | 30 | 28 |  |
| COC(=O)Oc1cccc2c(=O)n(CC(=O)Nc3cc(NC(=O)Cn4c(=O)oc5c(OC(=O)OC)cccc5c4=O)cc(C(=O)O)c3)c(=O)oc12 | 15 | 15 | 20 |  | 20 | 20 |  |
| CC(=O)Oc1cccc(C(=O)Nc2cc(NC(=O)c3cccc(OC(C)=O)c3OC(C)=O)cc(C(=O)O)c2)c1OC(C)=O | 27 | 0 | 10 |  | 17 | 20 |  |
| CC(=O)N(O)CCCCCNC(=O)CCC(=O)N(O)CCCCCNC(=O)CCC(=O)N(O)CCCCCN [DEFEROXAMINE] | 38 | 35 | 35 | 36 | 30 | 30 |  |
| CC(=O)Oc1cccc(C(=O)NCCCCN(CC(=O)O)C(=O)c2cccc(OC(C)=O)c2OC(C)=O)c1OC(C)=O | 28 | 20 | 20 | 25 |  | 26 | Activity (Pseudomonas aeruginosa [7]): 25 |
| COC(=O)Oc1cccc(C(=O)N(CCCCn2c(=O)oc3c(OC(=O)OC)cccc3c2=O)CC(=O)O)c1OC(=O)OC | 30 | 18 |  | 23 | 24 | 27 |  |
| CC(=O)Oc1cccc(C(=O)NCCCCN(Cc2ccccc2OCC(=O)O)C(=O)c2cccc(OC(C)=O)c2OC(C)=O)c1OC(C)=O | 26 | 18 | 26 | 25 | 27 |  |  |
| COC(=O)Oc1cc(Br)cc(C(=O)N(C)CCCN(CC(=O)O)C(=O)c2cc(Br)cc(OC(=O)OC)c2OC(=O)OC)c1OC(=O)OC | 32 | 22 | 20 | 27 | 27 | 25 |  |
| CC(=O)Oc1cccc(C(=O)NCCCCN(Cc2ccc(OCC(=O)O)cc2)C(=O)c2cccc(OC(C)=O)c2OC(C)=O)c1OC(C)=O | 27 | 22 | 25 | 12 | 23 | 19 |  |
| COC(=O)Oc1cccc(C(=O)N(C)CCCN(CC(=O)O)C(=O)c2cccc(OC(=O)OC)c2OC(=O)OC)c1OC(=O)OC | 20 | 15 | 13 | 25 | 18 | 9 |  |
| COC(=O)Oc1cccc(C(=O)N(CCCn2c(=O)oc3c(OC(=O)OC)cccc3c2=O)C(C)C(=O)NC(C(=O)NC2C(=O)N3C2SC(C)(C)C3C(=O)O)c2ccccc2)c1OC(=O)OC (configuration not stated) |  |  |  |  |  |  | Zone of inhibition (Escherichia coli [8]): 22 mm; Zone of inhibition (Escherichia coli [9]): 25 mm; Zone of inhibition (Escherichia coli [10]): 24.5 mm; Zone of inhibition (Escherichia coli [11]): 11.5 mm; Zone of inhibition (Escherichia coli [12]): 22.5 mm; MIC (Escherichia coli [13]): 0.4 µg/mL (≈ 0.421 µM); MIC (Klebsiella pneumoniae): < 0.05 µg/mL; MIC (Pseudomonas aeruginosa [14]): 0.1 µg/mL (≈ 0.105 µM); MIC (Serratia marcescens): 0.2 µg/mL (≈ 0.211 µM); MIC (Staphylococcus aureus): 1.56 µg/mL (≈ 1.64 µM); MIC [15]: 0.4 µg/mL (≈ 0.421 µM); MIC (Pseudomonas aeruginosa [16]): 3.12 µg/mL (≈ 3.28 µM) |
| CC(=O)Oc1cccc(C(=O)N(C)CCCN(Cc2ccccc2C(=O)O)C(=O)c2cccc(OC(C)=O)c2OC(C)=O)c1OC(C)=O | 21 | 20 |  | 17 | 18 | 19 |  |
| COC(=O)Oc1cccc2c(=O)n(-c3cc(C(=O)O)cc(-n4c(=O)oc5c(OC(=O)OC)cccc5c4=O)c3)c(=O)oc12 | 20 | 15 | 20 |  | 18 | 25 |  |
